Data from ChEMBL document CHEMBL1126205, “Novel spirosuccinimides with incorporated isoindolone and benzisothiazole 1,1-dioxide moieties as aldose reductase inhibitors and antihyperglycemic agents” (1992).
Calls of active or inactive are those of the source. No cut-off for these calls is given here.

Assays:
Mus musculus = experiment: Antihyperglycemic activity measured as percent decrease in mice plasma glucose at 100 mg/Kg/day; format: functional
In short: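 Male db/db (C57BL/KsJ) mice, 4–6 per group, dosed at 100 mg/kg per day. Plasma glucose of the drug-treated group is expressed as percent decrease relative to a vehicle-treated control group. Values are mean ± SE, with p < 0.05 marked.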

Rattus norvegicus [1] = experiment: In vivo galactitol inhibitory activity measured by its ability to inhibit galactitol accumulation in lens at 6 mg/Kg/day; NS=Not significant (% Inhibition); format: functional, organism-based; conditions: Lens of camera-type eye
In short: (§1)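 Rats (n = 6) fed 20% galactose for 4 days, with compound given in the diet at the stated mg/kg per day. Galactitol accumulation in lens, sciatic nerve or diaphragm is scored as percent inhibition versus the non-treated group, as means of 3–8 drug-treated tissue samples. Dunnett's multiple comparison test applies; NS means p > 0.05.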

Rattus norvegicus [2] = experiment: In vivo galactitol inhibitory activity measured by its ability to inhibit galactitol accumulation in lens at 3 mg/Kg/day; NS=Not significant (% Inhibition); format: functional, organism-based; conditions: Lens of camera-type eye; in short: as §1
Rattus norvegicus [3] = experiment: In vivo galactitol inhibitory activity measured by its ability to inhibit galactitol accumulation in sciatic nerve at 3 mg/Kg/day; NS=Not significant (% Inhibition); format: functional, organism-based
In short: (§2)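 Rats (n = 6) fed 20% galactose for 4 days, with compound given in the diet at the stated daily dose. Galactitol accumulation was measured in lens, sciatic nerve and diaphragm, and % inhibition was taken versus the nontreated group. Means are from three to eight drug-treated tissue samples. Dunnett's multiple comparison test was applied, with p > 0.05 reported as not significant.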

[4] = molecular target: Aldo-keto reductase family 1 member B1 (Bos taurus) (UniProt P16116); experiment: In vitro aldose reductase inhibitory activity measured by NADPH-dependent inhibition of glyceraldehyde reduction in a partially purified bovine lens preparation at 10E-6 M
In short: (§3)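 Aldose reductase partially purified from bovine lens. Inhibition of NADPH-dependent glyceraldehyde reduction is measured at the single stated concentration and reported as percent inhibition, the mean of two determinations.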

Rattus norvegicus [5] = experiment: In vivo galactitol inhibitory activity measured by its ability to inhibit galactitol accumulation in diaphragm at 10 mg/Kg/day; format: functional; in short: as §1
Rattus norvegicus [6] = experiment: In vivo galactitol inhibitory activity measured by its ability to inhibit galactitol accumulation in diaphragm at 6 mg/Kg/day; format: functional; in short: as §1
Rattus norvegicus [7] = experiment: In vivo galactitol inhibitory activity measured by its ability to inhibit galactitol accumulation in lens at 10 mg/Kg/day; NS=Not significant (% Inhibition); format: functional; conditions: Lens of camera-type eye; in short: as §1
Rattus norvegicus [8] = experiment: In vivo galactitol inhibitory activity measured by its ability to inhibit galactitol accumulation in sciatic nerve at 6 mg/Kg/day; NS=Not significant (% Inhibition); format: functional, organism-based; in short: as §2
Rattus norvegicus [9] = experiment: In vivo galactitol inhibitory activity measured by its ability to inhibit galactitol accumulation in diaphragm at 3 mg/Kg/day; NS=Not significant (% Inhibition); format: functional, organism-based; in short: as §1
Rattus norvegicus [10] = experiment: In vivo galactitol inhibitory activity measured by its ability to inhibit galactitol accumulation in sciatic nerve at 10 mg/Kg/day; NS=Not significant (% Inhibition); format: functional, organism-based; in short: as §2
[11] = molecular target: Aldo-keto reductase family 1 member B1 (Bos taurus) (UniProt P16116); experiment: In vitro aldose reductase inhibitory activity measured by NADPH-dependent inhibition of glyceraldehyde reduction in a partially purified bovine lens preparation at 10E-7 M; in short: as §3
[12] = molecular target: Aldo-keto reductase family 1 member B1 (Bos taurus) (UniProt P16116); experiment: NADPH-dependent inhibition of glyceraldehyde reduction by partially purified aldose reductase from bovine lens at 10e-5 M
In short: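 Partially purified aldose reductase from bovine lens. Inhibition of NADPH-dependent glyceraldehyde reduction was measured at a single test concentration. Values are % inhibition of enzymatic activity, mean of two determinations.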

Rattus norvegicus [13] = experiment: In vivo galactitol inhibitory activity measured by its ability to inhibit galactitol accumulation in lens at 10 mg/Kg/day; format: functional; conditions: Lens of camera-type eye; in short: as §1
Rattus norvegicus [14] = experiment: In vivo galactitol inhibitory activity measured by its ability to inhibit galactitol accumulation in sciatic nerve at 10 mg/Kg/day; format: functional; conditions: Rattus norvegicus, Sciatic nerve; in short: as §2

| SMILES | Decrease (Mus musculus) | inhibition [4] | also measured |
| --- | --- | --- | --- |
| CCCCN1C2(CC(=O)NC2=O)c2ccccc2S1(=O)=O (stereo unspecified) | <15% |  |  |
| Cc1cc(Br)ccc1CN1C2(CC(=O)NC2=O)c2ccccc2S1(=O)=O (stereo unspecified) | <15% |  |  |
| O=C1CC2(C(=O)N1)c1ccccc1S(=O)(=O)N2Cc1ccc(F)cc1 (stereo unspecified) | <15% |  |  |
| O=C1CC2(C(=O)N1)c1ccccc1S(=O)(=O)N2Cc1ccc(I)cc1 (stereo unspecified) | <15% |  |  |
| CN1C(=O)c2cc(Br)ccc2C12CC(=O)NC2=O (stereo unspecified) | <15% | 71% | inhibition (Rattus norvegicus [1]): inactive; inhibition (Rattus norvegicus [2]): inactive; inhibition (Rattus norvegicus [3]): inactive; inhibition in vivo at 10 mg/kg/day (Rattus norvegicus [5]): 39%; inhibition in vivo at 6 mg/kg/day (Rattus norvegicus [6]): 27%; inhibition (Rattus norvegicus [7]): inactive; inhibition (Rattus norvegicus [8]): inactive; inhibition (Rattus norvegicus [9]): inactive; inhibition (Rattus norvegicus [10]): inactive; inhibition [11]: 27% |
| Nc1ccc(CN2C3(CC(=O)NC3=O)c3ccccc3S2(=O)=O)cc1 (stereo unspecified) | <15% |  |  |
| O=C1CC2(C(=O)N1)c1ccccc1S(=O)(=O)N2Cc1ccc(Oc2ccccc2)cc1 (stereo unspecified) | <15% | 24% | inhibition [12]: 67% |
| O=C1CC2(C(=O)N1)c1ccccc1S(=O)(=O)N2Cc1ccc([N+](=O)[O-])cc1 (stereo unspecified) | <15% | 0% | inhibition [12]: 37% |
| Cc1oc(-c2ccccc2)nc1CCOc1ccc(N2C3(CC(=O)NC3=O)c3ccccc3S2(=O)=O)cc1 (stereo unspecified) | <15% |  |  |
| CN1C(=O)c2ccc(Cl)cc2C12CC(=O)NC2=O (stereo in doubt; 32) |  | 80% | inhibition (Rattus norvegicus [1]): inactive; inhibition [11]: 37% |
| O=C1CC2(C(=O)N1)c1ccccc1S(=O)(=O)N2Cc1ccc(Br)cc1 (stereo unspecified) | 37% |  |  |
| O=C1CC2(C(=O)N1)c1ccccc1S(=O)(=O)N2Cc1ccccc1 (stereo unspecified) | <15% | 0% | inhibition [12]: 45% |
| O=C1CC2(C(=O)N1)c1ccccc1C(=O)N2Cc1ccc(I)cc1 (stereo unspecified) | <15% |  |  |
| O=C1CC2(C(=O)N1)c1ccccc1C(=O)N2Cc1cccc(Br)c1 (stereo unspecified) | <15% |  |  |
| O=C1CC2(C(=O)N1)c1ccccc1S(=O)(=O)N2Cc1ccc(Br)cc1F (stereo unspecified) | 48% | 0% | inhibition [12]: 52% |
| CC(=O)Nc1ccc(CN2C3(CC(=O)NC3=O)c3ccccc3S2(=O)=O)cc1 (stereo unspecified) | <15% |  |  |
| O=C1CC2(C(=O)N1)c1ccccc1S(=O)(=O)N2Cc1ccc(-c2ccccc2)cc1 (stereo unspecified) | <15% | 15% | inhibition [12]: 54% |
| O=C1CC2(C(=O)N1)c1ccccc1S(=O)(=O)N2c1ccc(Br)cc1 (stereo unspecified) | <15% |  | inhibition [12]: 0% |
| CN1C(=O)c2ccc([N+](=O)[O-])cc2C12CC(=O)NC2=O (stereo unspecified) | <15% | 77% | inhibition (Rattus norvegicus [2]): inactive; inhibition (Rattus norvegicus [3]): inactive; inhibition (Rattus norvegicus [9]): inactive; inhibition [11]: 32% |
| CCCCN1C(=O)c2ccccc2C12CC(=O)NC2=O (stereo unspecified) | <15% | 0% |  |
| O=C1CC2(C(=O)N1)c1ccccc1C(=O)N2Cc1c(F)cccc1Cl (stereo unspecified) | <15% |  |  |
| CCN1C2(CC(=O)NC2=O)c2ccccc2S1(=O)=O (stereo unspecified) | <15% |  |  |
| Cc1cc(CN2C3(CC(=O)NC3=O)c3ccccc3S2(=O)=O)ccc1Br (stereo unspecified) | <15% |  |  |
| O=C1CC2(C(=O)N1)c1ccccc1S(=O)(=O)N2Cc1ccccc1F (stereo unspecified) | <15% |  |  |

| SMILES | Decrease (Mus musculus) | inhibition [4] | also measured |
| --- | --- | --- | --- |
| O=C1CC2(C(=O)N1)C(=O)N(Cc1ccc(Br)cc1F)c1c(Cl)cccc12 (stereo unspecified) | <15% | 92% | inhibition in vivo at 10 mg/kg/day (Rattus norvegicus [5]): 84%; inhibition in vivo at 10 mg/kg/day (Rattus norvegicus [13]): 36%; inhibition [11]: 83%; inhibition in vivo at 10 mg/kg/day (Rattus norvegicus [14]): 86% |
| CN1C2(CC(=O)NC2=O)c2ccccc2S1(=O)=O (stereo unspecified) | <15% | 0% | inhibition [12]: 40% |
| O=C1CC2(C(=O)N1)c1ccccc1S(=O)(=O)N2CCCCc1ccc(Cl)cc1 (stereo unspecified) | 20% |  |  |
| CN1C(=O)c2cc3ccccc3cc2C12CC(=O)NC2=O (stereo unspecified) | <15% | 82% | inhibition in vivo at 10 mg/kg/day (Rattus norvegicus [5]): 59%; inhibition in vivo at 10 mg/kg/day (Rattus norvegicus [13]): 14%; inhibition [11]: 37%; inhibition in vivo at 10 mg/kg/day (Rattus norvegicus [14]): 47% |
| O=C1CC2(C(=O)N1)c1ccccc1S(=O)(=O)N2Cc1ccc(Br)cc1Cl (stereo unspecified) | <15% |  |  |
| Cc1oc(-c2ccccc2)nc1CCOc1ccc(CN2C3(CC(=O)NC3=O)c3ccccc3S2(=O)=O)cc1 (stereo unspecified) | <15% |  |  |
| O=C(O)CN1C2(CC(=O)NC2=O)c2ccccc2S1(=O)=O (stereo unspecified) |  |  | inhibition [12]: 0% |
| CSc1ccc(CN2C3(CC(=O)NC3=O)c3ccccc3S2(=O)=O)cc1 (stereo unspecified) | <15% |  |  |
| CSc1ccc2c(c1)C(=O)N(C)C21CC(=O)NC1=O (stereo unspecified) | <15% | 60% | inhibition (Rattus norvegicus [2]): inactive; inhibition (Rattus norvegicus [3]): inactive; inhibition (Rattus norvegicus [9]): inactive |
| O=C1CC2(C(=O)N1)c1ccccc1S(=O)(=O)N2CCc1ccc(Br)cc1 (stereo unspecified) | 25% |  | inhibition [12]: 0% |
| COc1ccc2c(c1)C(=O)N(C)C21CC(=O)NC1=O (stereo unspecified) | <15% | 56% | inhibition (Rattus norvegicus [2]): inactive; inhibition (Rattus norvegicus [3]): inactive; inhibition (Rattus norvegicus [9]): inactive |
| CCC(CC)N1C2(CC(=O)NC2=O)c2ccccc2S1(=O)=O (stereo unspecified) | 31% |  |  |
| CCCCCc1ccc(CN2C(=O)c3ccccc3C23CC(=O)NC3=O)cc1 (stereo unspecified) | <15% |  |  |
| O=C1CC2(C(=O)N1)c1ccccc1S(=O)(=O)N2Cc1cccc(Br)c1 (stereo unspecified) | <15% |  |  |
| O=C1CC2(C(=O)N1)c1ccccc1C(=O)N2Cc1ccccc1 (stereo unspecified) | 22% |  |  |
| O=C1CC2(C(=O)N1)c1ccccc1S(=O)(=O)N2Cc1c(F)c(F)c(F)c(F)c1F (stereo unspecified) | <15% |  |  |
| O=C1CC2(C(=O)N1)c1ccccc1S(=O)(=O)N2Cc1ccc(Cl)cc1Cl (stereo unspecified) | 19% |  |  |
| CC(C)(C)c1ccc(CN2C(=O)c3ccccc3C23CC(=O)NC3=O)cc1 (stereo unspecified) | <15% |  |  |
| CN1C(=O)c2ccc(Cl)cc2C12CC(=O)NC2=O (single isomer, unassigned; (+)) |  | 82% | inhibition [11]: 39% |
| O=C1CC2(C(=O)N1)c1ccccc1S(=O)(=O)N2Cc1ccc(C(F)(F)F)cc1 (stereo unspecified) | <15% | 0% | inhibition [12]: 34% |
| Cc1oc(-c2ccccc2)nc1CCN1C2(CC(=O)NC2=O)c2ccccc2S1(=O)=O (stereo unspecified) | <15% |  |  |
| O=C1CC2(C(=O)N1)c1ccccc1C(=O)N2Cc1ccc(Br)cc1 (stereo unspecified) | <15% |  |  |
| O=C1CC2(C(=O)N1)c1ccccc1S(=O)(=O)N2Cc1ccc2ccccc2c1Br (stereo unspecified) | <15% | 25% | inhibition [12]: 59% |
| O=C1CC2(C(=O)N1)c1ccccc1S(=O)(=O)N2Cc1ccc2ccccc2c1 (stereo unspecified) | <15% | 20% | inhibition [12]: 57% |
